Converted amounts (≈) assume the structure as drawn. The source made the active and inactive calls. The calls are words filed in the database; no cut-off is given here.
Columns and labels:
Staphylococcus aureus = experiment: Antibacterial activity against Staphylococcus aureus ATCC 29213; format: functional
[1] = molecular target: DNA topoisomerase II (Homo sapiens) (UniProt P11388+Q02880); experiment: Activity against human topoisomerase 2; format: protein assay
Method in brief: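 Human topoisomerase II DNA cleavage assay. The read-out is EC₂, the drug concentration that enhances enzyme-mediated cleavage of double-stranded DNA 2-fold.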

[2] = molecular target: DNA topoisomerase 4 subunit A (Staphylococcus aureus, UniProt P0C1U9); experiment: Inhibition of topoisomerase 4 decatenation in Staphylococcus aureus ATCC 29213
[3] = molecular target: DNA gyrase (Staphylococcus aureus) (UniProt P0A0K8+P20831); experiment: Inhibition of DNA gyrase supercoiling in Staphylococcus aureus ATCC 29213; format: protein-complex assay
Escherichia coli = experiment: Antibacterial activity against Escherichia coli ATCC 25922; format: functional
DNA gyrase = DNA gyrase (Escherichia coli, UniProt P0AES4+P0AES6); experiment: Inhibition of DNA gyrase supercoiling in Escherichia coli ATCC 25922; format: protein-complex assay

DNA topoisomerase 4 subunit A, sequence (P0C1U9 whole entry): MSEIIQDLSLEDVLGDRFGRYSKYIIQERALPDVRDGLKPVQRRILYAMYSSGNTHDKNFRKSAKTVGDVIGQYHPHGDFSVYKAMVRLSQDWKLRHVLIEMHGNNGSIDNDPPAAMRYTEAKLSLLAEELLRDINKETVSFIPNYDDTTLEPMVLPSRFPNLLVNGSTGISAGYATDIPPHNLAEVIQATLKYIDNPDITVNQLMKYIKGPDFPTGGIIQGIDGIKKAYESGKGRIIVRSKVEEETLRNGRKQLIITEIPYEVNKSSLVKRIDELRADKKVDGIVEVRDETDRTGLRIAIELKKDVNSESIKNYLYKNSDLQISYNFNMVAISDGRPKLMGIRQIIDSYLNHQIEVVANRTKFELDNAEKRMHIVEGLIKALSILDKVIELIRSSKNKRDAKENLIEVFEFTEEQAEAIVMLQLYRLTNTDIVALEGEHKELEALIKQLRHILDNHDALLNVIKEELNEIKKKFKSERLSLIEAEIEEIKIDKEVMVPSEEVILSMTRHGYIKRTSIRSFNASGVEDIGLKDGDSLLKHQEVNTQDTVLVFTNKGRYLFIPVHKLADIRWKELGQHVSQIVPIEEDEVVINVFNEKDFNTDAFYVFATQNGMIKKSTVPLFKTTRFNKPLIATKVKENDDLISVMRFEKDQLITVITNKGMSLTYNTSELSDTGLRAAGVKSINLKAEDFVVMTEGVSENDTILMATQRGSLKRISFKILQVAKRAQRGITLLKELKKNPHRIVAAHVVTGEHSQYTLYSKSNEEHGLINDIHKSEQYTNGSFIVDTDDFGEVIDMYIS
DNA gyrase (Staphylococcus aureus), sequence (P0A0K8 2-644 limits assumed): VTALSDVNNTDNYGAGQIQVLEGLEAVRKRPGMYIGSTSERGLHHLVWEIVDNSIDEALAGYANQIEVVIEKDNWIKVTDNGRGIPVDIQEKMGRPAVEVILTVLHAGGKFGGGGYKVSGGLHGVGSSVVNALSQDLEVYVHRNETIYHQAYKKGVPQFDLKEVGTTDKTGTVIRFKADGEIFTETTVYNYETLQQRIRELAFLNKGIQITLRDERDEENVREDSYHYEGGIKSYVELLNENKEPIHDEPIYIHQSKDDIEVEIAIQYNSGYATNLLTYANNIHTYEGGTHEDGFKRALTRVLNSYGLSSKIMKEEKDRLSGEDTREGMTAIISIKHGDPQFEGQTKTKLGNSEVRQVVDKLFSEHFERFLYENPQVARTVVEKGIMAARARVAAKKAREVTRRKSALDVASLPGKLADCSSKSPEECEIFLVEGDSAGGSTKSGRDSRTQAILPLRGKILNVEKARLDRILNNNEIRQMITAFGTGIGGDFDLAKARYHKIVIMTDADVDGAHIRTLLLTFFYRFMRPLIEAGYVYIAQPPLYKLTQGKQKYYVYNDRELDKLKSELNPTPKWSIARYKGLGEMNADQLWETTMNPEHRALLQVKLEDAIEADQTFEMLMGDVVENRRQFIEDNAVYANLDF
DNA gyrase (Staphylococcus aureus), sequence (P20831 whole entry partner): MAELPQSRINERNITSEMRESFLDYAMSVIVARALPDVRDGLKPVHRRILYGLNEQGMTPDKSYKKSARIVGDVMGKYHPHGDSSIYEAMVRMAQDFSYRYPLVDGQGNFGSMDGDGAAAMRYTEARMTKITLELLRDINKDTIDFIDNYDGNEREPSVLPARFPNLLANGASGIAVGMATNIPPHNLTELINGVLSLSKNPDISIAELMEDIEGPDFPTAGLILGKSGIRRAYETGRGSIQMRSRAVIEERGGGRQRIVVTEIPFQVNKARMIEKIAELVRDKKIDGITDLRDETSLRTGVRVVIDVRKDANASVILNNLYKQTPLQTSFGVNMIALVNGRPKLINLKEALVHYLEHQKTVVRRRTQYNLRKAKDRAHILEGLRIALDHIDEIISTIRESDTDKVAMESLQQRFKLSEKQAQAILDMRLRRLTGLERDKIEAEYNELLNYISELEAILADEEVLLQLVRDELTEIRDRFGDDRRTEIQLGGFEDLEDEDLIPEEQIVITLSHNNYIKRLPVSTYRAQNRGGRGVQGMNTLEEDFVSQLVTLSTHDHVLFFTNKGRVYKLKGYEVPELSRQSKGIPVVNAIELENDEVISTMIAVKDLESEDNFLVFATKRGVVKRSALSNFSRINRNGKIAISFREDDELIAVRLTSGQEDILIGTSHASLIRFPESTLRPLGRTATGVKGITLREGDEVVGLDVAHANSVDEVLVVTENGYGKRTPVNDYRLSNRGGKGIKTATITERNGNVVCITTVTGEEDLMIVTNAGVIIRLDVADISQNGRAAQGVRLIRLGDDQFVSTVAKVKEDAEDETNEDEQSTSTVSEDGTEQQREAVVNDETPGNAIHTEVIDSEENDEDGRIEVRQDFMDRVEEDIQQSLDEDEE

With O=C(O)c1cn(C2CC2)c2cc(N3CCNCC3)c(F)cc2c1=O [CIPROFLOXACIN] the MIC (Staphylococcus aureus) was 0.25 mg/L (≈ 0.754 µM).

CCc1c2s[nH]c(=O)c2c(=O)n2ccc(N3CCC(N(C)C)C3)cc12 (racemic) was tested, and the Activity [1] was “inactive”, the MIC (Staphylococcus aureus) was 8 mg/L (≈ 22.3 µM) and the IC50 [2] was 79 µM. For the same compound, the Activity [3] was “inactive”, the MIC (Escherichia coli) was 4 mg/L (≈ 11.2 µM) and the IC50 (DNA gyrase) was 24 µM.

CCc1c2s[nH]c(=O)c2c(=O)n2ccc(-c3cc(C)nc(C)c3)cc12 was tested, and the Activity [1] was “inactive”, the MIC (Staphylococcus aureus) was 0.125 mg/L (≈ 0.356 µM) and the IC50 [2] was 6.3 µM. For the same compound, the Activity [3] was “inactive”, the MIC (Escherichia coli) was 1 mg/L (≈ 2.85 µM) and the IC50 (DNA gyrase) was 0.2 µM.

In the case of CCc1c2s[nH]c(=O)c2c(=O)n2ccc(-c3ccncc3)cc12, the Activity [1] is reported as “inactive”, the MIC (Staphylococcus aureus) is reported as 0.125 mg/L (≈ 0.387 µM) and the IC50 [2] is reported as 8.1 µM. For the same compound, the Activity [3] was “inactive”, the MIC (Escherichia coli) was 0.25 mg/L (≈ 0.773 µM) and the IC50 (DNA gyrase) was 0.4 µM.

Compound CCn1cc(C(=O)O)c(=O)c2cc(F)c(N3CCNCC3)cc21 [NORFLOXACIN] has an MIC (Staphylococcus aureus) of 0.5 mg/L (≈ 1.57 µM) and an MIC (Escherichia coli) of 0.06 mg/L (≈ 0.188 µM).

With CCc1c2s[nH]c(=O)c2c(=O)n2ccc(N3CCNCC3)cc12 the Activity [1] was “inactive”, the MIC (Staphylococcus aureus) was 16 mg/L (≈ 48.4 µM) and the IC50 [2] was 37 µM. For the same compound, the Activity [3] was “inactive”, the MIC (Escherichia coli) was 4 mg/L (≈ 12.1 µM) and the IC50 (DNA gyrase) was 14 µM.

— ChEMBL document CHEMBL1148591, “Isothiazolopyridones: synthesis, structure, and biological activity of a new class of antibacterial agents” (J Med Chem, 2006)
